Measured values reported in ChEMBL document CHEMBL3792370, “New pseudodimeric aurones as palm pocket inhibitors of Hepatitis C virus RNA-dependent RNA polymerase” (Eur J Med Chem, 2016).
pEC50, pIC50: −log10 of the molar value. Activity calls are given as the source filed them. No cut-off for these calls is given here.

Assays:
HEK293 = test: Cytotoxicity against HEK293 cells at 50 uM after 72 hrs by MTT assay; conditions: human, hek293, 72 h
[1] = Inhibition of HCV J4 genotype 1b recombinant His-tagged NS5B truncated at 21 C-terminal expressed in Escherichia coli C41 (DE3) assessed as synthesis of […]; design: species or system Hepatitis C virus isolate HC-J4
Hepatitis C virus = test: Antiviral activity against HCV genotype 2a/2a J6/JFH1 model infected in Huh7.5 cells after 72 hrs by luciferase reporter gene assay; format: functional, organism-based, Hepacivirus hominis; conditions: subtype 2a J6/JFH1, Huh7.5, 72 h
Outline: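 Huh7.5 cells were seeded at 10 000 cells/well and infected 24 h later with J6/JFH1 HCVcc, then incubated overnight at 37°C. Cells were washed and given increasing compound concentrations in medium with 1% DMSO for 72 h at 37°C. After a PBS wash, cells were lysed in Renilla lysis buffer and luciferase activity was read for 10 s.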

[2] = Inhibition of HCV J4 genotype 1b recombinant His-tagged NS5B truncated at 21 C-terminal P495L mutant expressed in Escherichia coli C41 (DE3) assessed as synthesis of […]; design: species or system Hepatitis C virus isolate HC-J4
[3] = tested on: Hepatitis C virus isolate HC-J4; test: Inhibition of HCV J4 genotype 1b recombinant His-tagged NS5B truncated at 21 C-terminal H95Q mutant expressed in Escherichia coli C41 (DE3) assessed as synthesis of […]

SMILES	Activity (HEK293)	pIC50 [1]	pEC50 (Hepatitis C virus)	pIC50 [2]	Activity [3]
COc1cc(OC)c2c(c1)O/C(=C\c1cccc(/C=C3\Oc4cc(OC)cc(OC)c4C3=O)c1)C2=O	Non-toxic	–	–	–	–
O=C1/C(=C/c2ccc(OCC(COc3ccc(/C=C4\Oc5cc(O)cc(O)c5C4=O)cc3)CC3CCCCC3)cc2)Oc2cc(O)cc(O)c21 (stereo unspecified)	–	5.74	4.05	–	–
O=C1/C(=C/c2cccc(/C=C3\Oc4cc(O)cc(O)c4C3=O)c2)Oc2cc(O)cc(O)c21	–	5.44	–	–	–
O=C1/C(=C/c2ccc(OCC(COc3ccc(/C=C4\Oc5cc(O)cc(O)c5C4=O)cc3)C3CCCCC3)cc2)Oc2cc(O)cc(O)c21 (stereo unspecified)	–	5.70	4.38	–	–
COc1c(-c2ccc3cc(NS(C)(=O)=O)ccc3c2)cc(-n2ccc(=O)[nH]c2=O)cc1C(C)(C)C [DASABUVIR]	–	6.22	5.04	–	–
O=C1/C(=C/c2ccc(/C=C3\Oc4cc(O)cc(O)c4C3=O)cc2)Oc2cc(O)cc(O)c21	Non-toxic	5.89	3.69	5.82	inactive
O=C1/C(=C/c2ccc(-c3cccc(/C=C4\Oc5cc(O)cc(O)c5C4=O)c3)cc2)Oc2cc(O)cc(O)c21	–	5.51	–	–	–
O=C1/C(=C/c2ccc(OCCCOc3ccc(/C=C4\Oc5cc(O)cc(O)c5C4=O)cc3)cc2)Oc2cc(O)cc(O)c21	–	5.82	3.67	–	–
O=C1/C(=C/c2ccc(OCC(COc3ccc(/C=C4\Oc5cc(O)cc(O)c5C4=O)cc3)C3CCCC3)cc2)Oc2cc(O)cc(O)c21 (stereo unspecified)	–	5.72	–	–	–
CC(C)CC(COc1ccc(/C=C2\Oc3ccccc3C2=O)cc1)COc1ccc(/C=C2\Oc3ccccc3C2=O)cc1	–	–	< 3.40	–	–
CC(C)CC(COc1ccc(/C=C2\Oc3cc(O)cc(O)c3C2=O)cc1)COc1ccc(/C=C2\Oc3cc(O)cc(O)c3C2=O)cc1	–	5.72	4.12	–	–
O=C1/C(=C/c2ccc(-c3ccccc3/C=C3\Oc4cc(O)cc(O)c4C3=O)cc2)Oc2cc(O)cc(O)c21	–	5.22	–	–	–
